The list is not random: actives were taken first. Their share in the collection is about 2.9%.
M1 PAM parental: nonselective activator or artifact in parental CHO-K1 calcium assay; AID 602247; activation, % at 3 µM; ATP EC20, Fluo-8 calcium fluorescence; 0% at ATP EC20, 100% at ATP max; 0.02% of 360,000 active;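 active = activation above the run cutoff, the mean activation of all test compounds plus 3 SD, cut at about 40% in these data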;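 note: peak over basal fluorescence ratio in a 140 s read after ATP addition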
CHO parental Ca: counter-screen for OX1R antagonists: effect in parental CHO cells. parental CHO-K1, ATP-induced calcium, Fluo-8 fluorescence. inhibition, % at 5.6 µM. 0.63% of 330,000 active. AID 463079;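 active = inhibition above that plate's mean sample inhibition plus 3 SD, cut at about 26% in these data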;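 note: 0% = ATP-challenged DMSO wells and 100% = DMSO wells without ATP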
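Test system: untransfected parental CHO cell line; also added: ATP stimulus; dosing: 5.6 µM, single dose; signal: calcium-sensitive Fluo-8 fluorescence; measure: percent inhibition of ATP-evoked calcium rise, normalized to controls; benchmarks: low control ATP plus DMSO, high control DMSO only; replication: one well per compound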
CHO-K1 Ca antag: nonselective inhibitor or artifact in parental CHO-K1 cells. ATP-induced calcium, Fluo-8 fluorescence. inhibition, % at 3 µM. 0.6% of 360,000 active;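 active = inhibition above a per-plate cutoff, the plate's mean sample inhibition plus 3 SD, cut at about 24% in these data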;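 note: 0% = DMSO plus EC80 ATP and 100% = DMSO alone without ATP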
OX1R antag-1: OX1R (human) antagonism; O43613; OX1R-expressing cells, FRET antagonist read-out; inhibition, % at 6.6 µM; 1.8% of 330,000 active; in the data active = inhibition mostly above about 38%, no sharp cut-off; inactive = mostly below about 40%;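 note: 0% = agonist challenge alone and 100% = reference antagonist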
Target sequence (O43613 whole entry, looked up): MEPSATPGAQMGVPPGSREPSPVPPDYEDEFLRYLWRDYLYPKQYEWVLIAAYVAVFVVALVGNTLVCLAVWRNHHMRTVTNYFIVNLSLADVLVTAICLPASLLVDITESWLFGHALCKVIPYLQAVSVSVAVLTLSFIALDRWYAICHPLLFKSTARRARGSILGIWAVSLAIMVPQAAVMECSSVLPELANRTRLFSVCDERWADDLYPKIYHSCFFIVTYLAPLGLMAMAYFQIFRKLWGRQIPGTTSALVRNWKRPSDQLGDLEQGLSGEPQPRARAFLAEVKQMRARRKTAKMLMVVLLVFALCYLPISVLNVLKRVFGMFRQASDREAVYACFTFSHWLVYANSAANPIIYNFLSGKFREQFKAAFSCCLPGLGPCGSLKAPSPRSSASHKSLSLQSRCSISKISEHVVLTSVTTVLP
CHO-K1 Ca ag: nonselective activator or artifact in parental CHO-K1 cells. Fluo-8 calcium fluorescence; scaled to maximal ATP response, vehicle zero. activation, % at 3 µM. 0.48% of 360,000 active. AID 602248; in the data active = activation above about 15%;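 note: untransfected CHO-K1 host cells lacking M1 receptor as counterscreen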
OX1R antag-2: human HCRTR1 antagonism; O43613; CHO/OX1R cells, Fluo-8 calcium fluorescence, orexin A; inhibition, % at 5 µM; 0.43% of 330,000 active; AID 434989;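 active = inhibition above its plate's threshold, mean inhibition of all tested compounds on the plate plus 3 SD, cut at about 37% in these data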;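 note: 0% = orexin A challenge wells and 100% = SB-334867-A antagonist wells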
An asterisk follows results filed as active; · = no result given.

SMILES	M1 PAM parental	CHO parental Ca	CHO-K1 Ca antag	OX1R antag-1	CHO-K1 Ca ag	OX1R antag-2
COc1ccc(OC)c(CCNC(=O)Cn2sc3nc(C)cc(C)c3c2=O)c1	·	49.1*	·	20.0	·	54.7*
COc1ccc(CN(C)C(=O)c2cccc(C(=O)N(C)Cc3ccc(OC)cc3)c2)cc1	6.7	-24.7	-4.9	-3.5	8.3	-34.1
COc1ccc(NC(=O)N2CCCC2C(=O)NCc2cccs2)cc1 (centres undefined)	-14.1	-3.6	0.5	16.3	1.2	-3.7
Cc1cc(C)c2c(=O)n(CC(=O)Nc3cccc(Cl)c3C)sc2n1	2.8	5.6	3.8	8.0	18.5*	2.8
O=C(Nc1cccnc1)c1ccc([N+](=O)[O-])s1	10.4	-15.0	-12.1	52.6*	2.2	-4.5
Cc1cccc(OCc2nnc(SCC(=O)NC3CCCCC3)n2C)c1	12.1	-12.1	-17.1	25.6	2.2	-13.5
C/C(Cn1nnc([N+](=O)[O-])n1)=N\NC(=O)c1ccccc1	18.3	-16.8	-9.2	31.9*	0.6	1.8
CCCCN(C(=O)c1cc(=O)[nH]c2ccccc12)c1c(N)n(CCC)c(=O)[nH]c1=O	·	-7.6	·	80.4*	·	-19.2
O=C(CCc1ccccc1)Nc1cccc(NC(=O)CCc2ccccc2)c1	13.9	-29.4	-18.3	48.2*	4.7	18.9
CC(=O)c1cccc(OCc2cc(C(=O)NCc3nc(C)c(C)s3)no2)c1	5.0	-16.9	-6.4	8.6	1.4	-21.7
CC(C)Oc1ccc(CNC(=S)Nc2ccccc2)cc1Cl	-6.8	0.3	4.3	15.4	4.6	-15.9
CC1=Nc2ccccc2/C1=C/c1sc(=N)n(-c2nccs2)c1O	-2.5	46.9*	25.5*	41.2	12.2	64.4*
O=C(O)CCCn1c(O)c(C=C2N=c3ccccc3=N2)sc1=S	9.2	-13.1	-5.3	26.1	0.6	2.5
CNc1ncc(Cc2ccccc2)s1	-13.9	-0.3	24.2*	2.9	-0.5	2.0
CCN1C(=O)c2cccc3c(NC(=O)C(C)(C)C)ccc1c23	13.4	-10.0	-12.7	17.6	0.0	-18.4
CCOC(=O)C1=C(COC(=O)/C=C/c2ccc(O)c(OC)c2)NC(=O)NC1C (centres undefined)	-8.9	-13.9	-9.8	4.5	5.3	-0.7
O=C(Nc1ncccn1)c1ccc(Cl)c([N+](=O)[O-])c1	2.2	0.9	-8.7	26.1*	-0.6	-10.9
COCc1c(C(=O)OCc2nc(N)nc(Nc3ccccc3C)n2)oc2ccccc12	1.3	-25.3	-0.4	46.6*	0.8	16.2
O=C(Nc1cc(C(F)(F)F)ccc1N1CCCC1)C1CC(=O)N(Cc2ccccc2)C1 (centres undefined)	-1.5	·	5.5	·	0.4	·
O=C(NNC(=S)NC1CCCCC1)c1sc2ccccc2c1Cl	-9.0	-8.2	18.1	43.8	4.0	-21.6
COC(=O)c1sc(NC(=O)COc2ccc(OC)cc2)nc1C	1.1	-15.9	-5.2	17.7	0.0	-15.8
CCCCC(=O)Nc1ccc2c3c(cccc13)C(=O)N2CC	11.9	-20.6	-6.5	45.3*	0.4	-20.8
O=C(Cc1ccc(F)cc1)N[C@@H]1c2ccccc2CC[C@@H]1OCc1ccccc1	13.1	-7.4	-12.6	5.9	0.5	6.0
C=CCNC(=O)/C(=C/c1cccc([N+](=O)[O-])c1)NC(=O)c1ccco1	18.8	-2.0	0.0	34.8	15.4*	-12.8
CCOC(=O)c1c(NC(=O)CSc2nnc(-c3c[nH]c4ccccc34)n2C)sc2c1CCCC2	23.1	-20.0	-3.7	32.8	0.4	1.4
SMILES	M1 PAM parental	CHO parental Ca	CHO-K1 Ca antag	OX1R antag-1	CHO-K1 Ca ag	OX1R antag-2
O=C(CCCn1c(=O)c2cccn2c2cccnc21)NCc1cccc(Br)c1	-12.1	-4.9	1.7	31.1	0.7	-1.8
O=C1CCCc2c1nc(-c1ccc(F)cc1)n2O	2.7	-16.9	-0.6	6.0	0.2	-8.5
Cc1cc(-c2ccc(S(=O)(=O)N(C)Cc3ccccc3)cc2)on1	12.3	37.5*	-8.5	29.0	5.4	-0.2
COc1ccc(/C=C2\CCCC3C2=NN(C(=O)c2scnc2C)C3c2ccc(OC)c(OC)c2)cc1OC (centres undefined)	16.9	-13.5	-1.5	7.6	18.7*	-33.0
O=C1C2C3C=CC(C4CC34)C2C(=O)N1c1cccc2ccccc12 (centres undefined)	23.6	-1.8	-5.2	-6.2	18.2*	-22.4
Cc1ccc(OCC(=O)OCC(=O)Nc2sccc2C(N)=O)cc1C	-8.3	11.1	33.4*	10.1	13.0	20.8
CCN(C(=O)COC(=O)CCCN1C(=O)c2cccc3cccc(c23)C1=O)C1CCS(=O)(=O)C1 (centres undefined)	2.0	-8.7	-0.9	52.8*	0.9	-19.3
CCOCCCNC(=O)/C=C1\Sc2ccccc2N(Cc2ccccc2F)C1=O	0.0	-12.2	-7.3	44.0*	0.4	-10.3
CCNC(=O)c1cc2c(c(-c3cccc(-c4cccc(C(=O)N(C)C)c4)c3)n1)[C@H](CCO)N(S(=O)C(C)(C)C)C2 (some centres undefined)	13.0	·	2.9	·	1.1	·
CC(=O)NCCNc1nc(NCc2cccs2)nc2ccsc12	-2.0	·	-5.8	·	5.2	·
CCC(=O)C1CCCN(C(=O)CCc2nnc(-c3ccc(C(C)=O)s3)o2)C1 (centres undefined)	12.3	-9.6	-11.7	38.0*	0.6	-14.0
COc1cccc(CNS(=O)(=O)c2c(C)[nH]c(C)c2C(=O)N2CCCCC2)c1	19.9	-16.6	-16.6	12.6	0.8	-14.7
Cc1cc(C)cc(Nc2ccc3nonc3c2[N+](=O)[O-])c1	0.0	-4.1	-4.4	31.5	0.4	-11.2
CC(C)CC(NC(=O)c1ccc(Cl)cc1)C(=O)OCC(=O)c1ccc2c(c1)NC(=O)CO2 (centres undefined)	8.3	63.0*	-1.4	42.0	0.2	64.7*
Cc1cc(C(=O)CN2C(=O)NC(C)(c3cc(F)ccc3F)C2=O)c(C)n1C1CC1 (centres undefined)	14.3	-16.1	-5.3	4.3	2.8	-12.1
O=[N+]([O-])c1ccc(-c2cnc(SCc3ccccc3Cl)[nH]2)cc1	18.8	17.0	-8.5	55.9	3.1	21.7
O=C(Nc1ccccc1N1CCOCC1)c1ccc(Cl)c(S(=O)(=O)NCc2ccco2)c1	8.2	-9.1	0.5	-4.1	16.6*	-16.3
O=C(COC(=O)c1ccc(Cl)c([N+](=O)[O-])c1)NC1CCCC1	-4.0	-7.9	1.4	16.9	1.1	-10.2
CC(Sc1nnnn1C1CCCC1)C(=O)Nc1cccc(S(=O)(=O)N2CCOCC2)c1 (centres undefined)	-22.1	-13.3	14.3	4.2	1.4	-29.9
COCCn1c(N)c(C#N)c2nc3ccccc3nc21	-4.1	-7.4	-22.9	26.8	0.1	1.1
C[C@]12CCC3c4ccc(OCC(=O)O)cc4CCC3C1CCC2=O (some centres undefined)	4.9	-4.9	-6.4	-0.6	1.5	-1.8

Compound activity (PubChem)
